From publication PMC3904496 (Cancer chemotherapy and pharmacology, 2012)
Where two headings read alike, the source gives them in different places.

How the values were obtained:
[1] = Steady-state plasma pharmacokinetics, phase I trial; type: in vivo, human; details: for Mean peak plasma level: steady state; for AUC: po
In short: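 Liposarcoma patients took oral test compound twice daily with food. On day 8 of cycle 1, EDTA blood was drawn predose and 0.5–8 h post-dose, iced, spun within 1 h and stored as plasma at ≤ –20 °C. Parent and active metabolite were extracted by protein precipitation/organic extraction (reserpine internal standard) and quantified by LC–MS/MS in positive-ion MRM. Non-compartmental Cmax/Tmax; linear/log trapezoidal AUC.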

liposarcoma [2] = assay: Tumor response by RECIST in subjects with liposarcoma; type: in vivo, human
liposarcoma [3] = details: cited from earlier work
liposarcoma [4] = details: cited from earlier work; remark: listed apart in the source
SREBP-1 = details: in the absence of increased gene expression; cited from earlier work
liposarcoma xenograft = details: murine liposarcoma xenograft; cited from earlier work
HIV = details: cited from earlier work
[5] = RECIST, 20 subjects, all dose levels

Cc1c(O)cccc1C(=O)N[C@@H](CSc1ccccc1)[C@H](O)CN1C[C@H]2CCCC[C@H]2C[C@H]1C(=O)NC(C)(C)C [nelfinavir]
Mean peak plasma level ([1]; Level 4, 3,000 mg twice daily oral, six subjects): 7.3 mg/L
Mean peak plasma level ([1]; Level 5, 4,250 mg twice daily oral, three subjects): 6.3 mg/L
Tmax ([1]; human, plasma, oral, 4250 mg twice daily): 2 h
AUC ([1]; human, plasma, 3000 mg twice daily): 60900 ng·h/mL
AUC ([1]; human, plasma, 4250 mg twice daily): 37700 ng·h/mL
subjects with CT partial response (PR) (liposarcoma [2]; [5]): 1
subjects with progressive disease at initial evaluation (liposarcoma [2]; [5]): 13
subjects with reduction in tumor size, but less than a PR (liposarcoma [2]; [5]): 1
clinical benefit (complete response, PR, plus SD) (liposarcoma [2]; of 20 subjects): 30%
subjects with clinical benefit (complete response, PR, plus SD) (liposarcoma [2]; of 20 subjects): 6
Acute toxicity count: Blood/bone marrow, Hemoglobin (Course 1, Grade 1): 3
Acute toxicity count: Blood/bone marrow, Leukocytes (total WBC) (Course 1, Grade 1): 2
Acute toxicity count: Blood/bone marrow, Other (Course 1, Grade 1): 1
Acute toxicity count: Blood/bone marrow, Platelets (Course 1, Grade 1): 1
Acute toxicity count: Cardiac arrhythmia ventricular arrhythmia (Course 1, Grade 1): 1
Acute toxicity count: Laboratory, Bicarbonate, serum-low (Course 1, Grade 1): 1
Acute toxicity count: Laboratory, Cholesterol, serum-high (Course 1, Grade 1): 2
Acute toxicity count: Laboratory, Glucose, serum-high (Course 1, Grade 1): 1
Acute toxicity count: Laboratory, Potassium, serum-low (Course 1, Grade 1): 2
Acute toxicity count: Laboratory, Triglyceride, serum-high (Course 1, Grade 1): 2
Acute toxicity count: Blood/bone marrow, Hemoglobin (Course 1, Grade 2): 1
Acute toxicity count: Blood/bone marrow, Lymphopenia (Course 1, Grade 2): 1
Acute toxicity count: Laboratory, Glucose, serum-high (Course 1, Grade 2): 1
Acute toxicity count: Laboratory, Lipase (Course 1, Grade 3): 1
Acute toxicity count: Blood/bone marrow, Hemoglobin (Subsequent courses, Grade 1): 2
Acute toxicity count: Blood/bone marrow, Lymphopenia (Subsequent courses, Grade 1): 1
Acute toxicity count: Blood/bone marrow, Platelets (Subsequent courses, Grade 1): 1
Acute toxicity count: Blood/bone marrow, Hemoglobin (Subsequent courses, Grade 2): 2
Acute toxicity count: Blood/bone marrow, Neutrophils (Subsequent courses, Grade 2): 1
Acute toxicity count: Blood/bone marrow, Leukocytes (total WBC) (human, in vivo): 1
Acute toxicity count: Constitutional, Fatigue (human, in vivo): 1
Acute toxicity count: Constitutional, Weight loss (human, in vivo): 1
Acute toxicity count: Dermatology/skin, Other (human, in vivo): 1
Acute toxicity count: Dermatology/skin, Rash/desquamation (human, in vivo): 1
Acute toxicity count: Gastrointestinal, Anorexia (human, in vivo): 1
Acute toxicity count: Gastrointestinal, Diarrhea (human, in vivo): 7
Acute toxicity count: Gastrointestinal, Nausea (human, in vivo): 1
Acute toxicity count: Gastrointestinal, Vomiting (human, in vivo): 1
Acute toxicity count: Laboratory, ALT, SGPT (human, in vivo): 1
Acute toxicity count: Laboratory, AST, SGOT (human, in vivo): 1
Acute toxicity count: Laboratory, Alkaline phosphatase (human, in vivo): 2
Acute toxicity count: Laboratory, Glucose, serum-high (human, in vivo): 3
Acute toxicity count: Laboratory, Potassium, serum-low (human, in vivo): 1
Acute toxicity count: Laboratory, Triglyceride, serum-high (human, in vivo): 2
Acute toxicity count: Neurology dizziness (human, in vivo): 1
Acute toxicity count: Pain (human, in vivo): 2
Acute toxicity count: Pulmonary dyspnea (human, in vivo): 1
Acute toxicity count: Pulmonary, Hypoxia (human, in vivo): 1
Acute toxicity count: Pulmonary, Other (human, in vivo): 1
Acute toxicity count: Constitutional, Fatigue (human, in vivo, 28 days): 1
Acute toxicity count: Dermatology/skin, Other (human, in vivo, 28 days): 1
Acute toxicity count: Dermatology/skin, Rash/desquamation (human, in vivo, 28 days): 1
Acute toxicity count: Gastrointestinal, Diarrhea (human, in vivo, 28 days): 2
Acute toxicity count: Gastrointestinal, Nausea (human, in vivo, 28 days): 2
Acute toxicity count: Gastrointestinal, Vomiting (human, in vivo, 28 days): 1
Acute toxicity count: Hemorrhage/bleeding (human, in vivo, 28 days): 1
Acute toxicity count: Hepatobiliary/pancreatitis (human, in vivo, 28 days): 1
Acute toxicity count: Laboratory, ALT, SGPT (human, in vivo, 28 days): 3
Acute toxicity count: Laboratory, AST, SGOT (human, in vivo, 28 days): 3
Acute toxicity count: Laboratory, Album, serum-low (human, in vivo, 28 days): 1
Acute toxicity count: Lymphatics/limb edema (human, in vivo, 28 days): 1
MTD (up to dose Level 5 (4,250 mg twice daily)): not reached
range where anticancer activity was demonstrated in vitro (liposarcoma [3]): 5 to 10 µM
potency rank among HIV PIs in clonogenic assays (liposarcoma [4]): most potent HIV PI identified
precursor SREBP-1 protein expression (SREBP-1): dose-dependent increase
effect on tumor growth (liposarcoma xenograft): inhibition of tumor growth

Cc1c(O)cccc1C(=O)N[C@@H](CSc1ccccc1)[C@H](O)CN1C[C@H]2CCCC[C@H]2C[C@H]1C(=O)NC(C)(C)CO [M8]
time to peak plasma concentration ([1]; 3,000 mg nelfinavir twice daily): 4 to 6 h
time to peak plasma concentration ([1]; 4,250 mg nelfinavir twice daily): 2 h
anticancer activity relative to parent molecule (liposarcoma [3]): comparable to its parent molecule
activity in suppressing HIV replication relative to parent drug (HIV): as pharmacologically active as the parent drug
